{"source": "ChEMBL document CHEMBL4393654", "about": "“Discovery and Early Clinical Development of an Inhibitor of 5-Lipoxygenase Activating Protein (AZD5718) for Treatment of Coronary Artery Disease” (J Med Chem, 2019)", "key": {"[1]": {"tested_on": "Cytochrome P450", "experiment": "Drug metabolism in human hepatocytes assessed as CYP450-mediated phase-2 glucuronidation/ketone reduction at 4 uM measured after 120 mins by LC-MS/MS analysis", "type": "ADME, cell-based, Hepatocyte", "settings": "2 h"}, "[2]": {"experiment": "Toxicity in conscious telemetered Beagle dog assessed as vomiting", "design": "species or system Canis lupus familiaris", "settings": "in vivo"}, "[3]": {"experiment": "Volume of distribution at steady state in rat at 2 umol/kg, iv", "type": "ADME", "settings": "in vivo, read-out: Vdss"}, "[4]": {"experiment": "Oral bioavailability in rat at 2.8 umol/kg", "type": "ADME, organism-based", "settings": "in vivo"}, "[5]": {"experiment": "Clearance in rat at 2 umol/kg, iv", "type": "ADME", "settings": "in vivo"}, "[6]": {"experiment": "Half life in rat at 2 umol/kg, iv", "type": "ADME", "settings": "in vivo"}, "[7]": {"biological_target": "Potassium/sodium hyperpolarization-activated cyclic nucleotide-gated channel 4 (Homo sapiens, UniProt Q9Y3Q4)", "sequence (Q9Y3Q4 whole entry)": "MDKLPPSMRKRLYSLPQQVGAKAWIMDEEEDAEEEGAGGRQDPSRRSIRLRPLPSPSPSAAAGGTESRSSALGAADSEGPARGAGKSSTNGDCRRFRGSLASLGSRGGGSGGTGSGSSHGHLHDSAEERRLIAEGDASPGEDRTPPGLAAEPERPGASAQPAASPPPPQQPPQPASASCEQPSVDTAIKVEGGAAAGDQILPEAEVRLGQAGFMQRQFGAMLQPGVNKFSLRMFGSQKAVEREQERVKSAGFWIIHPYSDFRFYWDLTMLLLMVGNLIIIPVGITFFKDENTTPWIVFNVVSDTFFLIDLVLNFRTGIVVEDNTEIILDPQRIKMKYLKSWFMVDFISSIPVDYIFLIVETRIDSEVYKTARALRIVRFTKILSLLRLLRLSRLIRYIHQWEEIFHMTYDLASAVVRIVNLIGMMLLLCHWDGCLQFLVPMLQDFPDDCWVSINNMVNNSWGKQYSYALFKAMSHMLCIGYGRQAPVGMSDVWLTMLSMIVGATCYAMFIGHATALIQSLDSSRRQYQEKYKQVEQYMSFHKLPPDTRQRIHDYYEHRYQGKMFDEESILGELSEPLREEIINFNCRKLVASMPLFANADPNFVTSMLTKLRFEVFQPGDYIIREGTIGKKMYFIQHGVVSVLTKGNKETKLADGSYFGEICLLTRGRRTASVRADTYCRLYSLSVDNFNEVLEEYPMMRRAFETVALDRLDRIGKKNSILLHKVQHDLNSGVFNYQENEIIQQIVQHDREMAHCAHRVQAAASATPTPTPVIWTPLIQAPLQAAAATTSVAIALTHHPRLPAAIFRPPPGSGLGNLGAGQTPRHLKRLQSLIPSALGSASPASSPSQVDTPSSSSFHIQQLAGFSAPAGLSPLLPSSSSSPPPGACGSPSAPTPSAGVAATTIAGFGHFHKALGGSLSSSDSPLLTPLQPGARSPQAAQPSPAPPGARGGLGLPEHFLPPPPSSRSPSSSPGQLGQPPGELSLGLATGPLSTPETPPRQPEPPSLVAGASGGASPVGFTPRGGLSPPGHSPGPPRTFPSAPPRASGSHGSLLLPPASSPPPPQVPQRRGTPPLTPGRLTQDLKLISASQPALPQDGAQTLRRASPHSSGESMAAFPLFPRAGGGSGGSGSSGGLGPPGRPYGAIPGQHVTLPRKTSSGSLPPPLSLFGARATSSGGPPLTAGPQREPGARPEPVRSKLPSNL", "experiment": "Inhibition of human HCN4 by Ion-work electrophysiology assay"}, "[8]": {"experiment": "Oral bioavailability in Beagle dog at 4.2 umol/kg", "type": "ADME, organism-based, Canis lupus familiaris", "settings": "in vivo"}, "[9]": {"biological_target": "Potassium voltage-gated channel subfamily A member 5 (Homo sapiens, UniProt P22460)", "sequence (P22460 whole entry)": "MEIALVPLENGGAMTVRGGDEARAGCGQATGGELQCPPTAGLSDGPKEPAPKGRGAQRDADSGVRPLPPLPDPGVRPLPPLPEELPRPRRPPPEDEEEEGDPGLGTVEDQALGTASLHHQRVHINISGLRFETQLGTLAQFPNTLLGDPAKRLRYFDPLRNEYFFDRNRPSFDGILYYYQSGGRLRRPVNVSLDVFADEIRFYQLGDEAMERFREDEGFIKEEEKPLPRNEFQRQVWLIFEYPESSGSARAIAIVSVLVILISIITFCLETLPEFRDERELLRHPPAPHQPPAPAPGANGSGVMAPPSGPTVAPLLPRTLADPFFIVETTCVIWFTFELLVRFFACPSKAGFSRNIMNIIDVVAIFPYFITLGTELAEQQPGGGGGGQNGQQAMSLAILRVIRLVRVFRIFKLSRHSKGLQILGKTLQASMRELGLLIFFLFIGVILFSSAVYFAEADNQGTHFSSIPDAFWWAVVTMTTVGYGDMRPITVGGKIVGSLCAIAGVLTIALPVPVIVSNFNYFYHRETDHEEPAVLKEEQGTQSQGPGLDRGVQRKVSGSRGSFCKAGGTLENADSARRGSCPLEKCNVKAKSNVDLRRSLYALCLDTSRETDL", "experiment": "Inhibition of human Kv1.5 by Ion-work electrophysiology assay"}, "[10]": {"biological_target": "Bile salt export pump (Homo sapiens, UniProt O95342)", "sequence (O95342 whole entry)": "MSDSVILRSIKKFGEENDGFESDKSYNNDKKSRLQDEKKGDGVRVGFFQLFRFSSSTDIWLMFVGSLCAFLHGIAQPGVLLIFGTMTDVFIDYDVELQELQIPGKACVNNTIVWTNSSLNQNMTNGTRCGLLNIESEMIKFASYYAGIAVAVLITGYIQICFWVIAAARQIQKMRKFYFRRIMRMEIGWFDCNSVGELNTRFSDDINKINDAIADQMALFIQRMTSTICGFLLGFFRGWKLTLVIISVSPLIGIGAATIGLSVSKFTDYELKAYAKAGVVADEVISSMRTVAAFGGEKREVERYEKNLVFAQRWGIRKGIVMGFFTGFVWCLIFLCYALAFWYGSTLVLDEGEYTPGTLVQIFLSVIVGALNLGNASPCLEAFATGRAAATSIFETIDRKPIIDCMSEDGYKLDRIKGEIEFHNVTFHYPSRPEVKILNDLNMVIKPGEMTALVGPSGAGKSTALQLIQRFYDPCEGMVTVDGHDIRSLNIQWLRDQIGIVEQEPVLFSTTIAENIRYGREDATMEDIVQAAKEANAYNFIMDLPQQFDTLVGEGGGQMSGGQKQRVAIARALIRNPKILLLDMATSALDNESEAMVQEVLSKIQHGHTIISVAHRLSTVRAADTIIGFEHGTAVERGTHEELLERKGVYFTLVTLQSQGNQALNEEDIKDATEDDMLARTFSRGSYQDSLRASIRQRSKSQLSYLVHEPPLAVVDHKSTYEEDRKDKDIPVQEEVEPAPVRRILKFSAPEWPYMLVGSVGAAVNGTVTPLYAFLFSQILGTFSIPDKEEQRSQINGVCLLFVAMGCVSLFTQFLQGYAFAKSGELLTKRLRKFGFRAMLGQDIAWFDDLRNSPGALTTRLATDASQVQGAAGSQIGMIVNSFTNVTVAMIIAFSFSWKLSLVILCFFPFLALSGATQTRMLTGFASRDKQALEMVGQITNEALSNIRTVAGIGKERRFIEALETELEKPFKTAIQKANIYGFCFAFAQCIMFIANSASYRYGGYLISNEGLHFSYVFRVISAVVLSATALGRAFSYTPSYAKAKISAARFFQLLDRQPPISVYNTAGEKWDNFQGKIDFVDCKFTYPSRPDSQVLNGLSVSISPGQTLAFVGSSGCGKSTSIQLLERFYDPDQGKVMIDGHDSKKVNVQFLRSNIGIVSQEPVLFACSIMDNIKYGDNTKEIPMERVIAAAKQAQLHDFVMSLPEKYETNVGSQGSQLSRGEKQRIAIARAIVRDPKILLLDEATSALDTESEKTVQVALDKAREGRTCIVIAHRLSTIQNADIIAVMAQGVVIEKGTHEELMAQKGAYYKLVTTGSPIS", "experiment": "Inhibition of recombinant human BSEP expressed in baculovirus infected Sf21 insect cell vesicles assessed as reduction in NBD-taurocholate uptake by fluorescence assay", "type": "ADME"}, "[11]": {"experiment": "Cardiotoxicity in conscious telemetered Beagle dog assessed as effect on arterial blood pressure at 0.5 to 30 mg/kg administered as single iv infusion for 2 hrs measured up to 48 hrs post dose by telemetry", "type": "toxicity, organism-based, Canis lupus familiaris", "settings": "in vivo", "procedure,_shortened": "(§1)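 Conscious beagle dogs were given the compound by intravenous infusion. Infusion was set to reach a target plasma concentration 100-fold above the predicted free human Cmax at the therapeutic dose, and cardiovascular parameters were recorded.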"}, "[12]": {"experiment": "Cardiotoxicity in conscious telemetered Beagle dog", "type": "toxicity, Canis lupus familiaris"}, "[13]": {"experiment": "Oral bioavailability in rat at 2.5 umol/kg", "type": "ADME, organism-based", "settings": "in vivo"}, "[14]": {"experiment": "Cardiotoxicity in conscious telemetered Beagle dog assessed as effect on body temperature at 0.5 to 30 mg/kg administered as single iv infusion for 2 hrs measured up to 48 hrs post dose by telemetry", "type": "toxicity, organism-based, Canis lupus familiaris", "settings": "in vivo", "procedure,_shortened": "as §1"}, "[15]": {"experiment": "Half life in human at 60 to 1200 mg, po administered as single dose", "type": "ADME, organism-based", "settings": "in vivo"}, "[16]": {"experiment": "Cardiotoxicity in conscious telemetered Beagle dog assessed as effect on heart rate at 0.5 to 30 mg/kg administered as single iv infusion for 2 hrs measured up to 48 hrs post dose by telemetry", "type": "toxicity, organism-based, Canis lupus familiaris", "settings": "in vivo", "procedure,_shortened": "as §1"}, "[17]": {"experiment": "Cardiotoxicity in rat assessed as effect on cardiac function measured up to 28 days during compound dosing", "type": "toxicity", "settings": "in vivo, 672 h"}, "[18]": {"experiment": "Cardiotoxicity in conscious telemetered Beagle dog assessed as effect on left ventricular parameters at 0.5 to 30 mg/kg administered as single iv infusion for 2 hrs measured up to 48 hrs post dose by telemetry", "type": "toxicity, organism-based, Canis lupus familiaris", "settings": "in vivo", "procedure,_shortened": "as §1"}, "[19]": {"experiment": "Cardiotoxicity in rat assessed as effect on histopathological changes measured up to 28 days during compound dosing", "type": "toxicity", "settings": "in vivo, 672 h"}, "[20]": {"experiment": "Cardiotoxicity in conscious telemetered Beagle dog assessed as effect on lead 2 electrocardiogram at 0.5 to 30 mg/kg administered as single iv infusion for 2 hrs measured up to 48 hrs post dose by telemetry", "type": "toxicity, organism-based, Canis lupus familiaris", "settings": "in vivo", "procedure,_shortened": "as §1"}, "[21]": {"experiment": "Cardiotoxicity in dog assessed as effect on histopathological changes measured up to 28 days during compound dosing", "type": "toxicity, Canis lupus familiaris", "settings": "in vivo, 672 h"}, "[22]": {"biological_target": "T1, Arachidonate 5-lipoxygenase-activating protein (Homo sapiens, UniProt P20292)", "T1 sequence (P20292 whole entry)": "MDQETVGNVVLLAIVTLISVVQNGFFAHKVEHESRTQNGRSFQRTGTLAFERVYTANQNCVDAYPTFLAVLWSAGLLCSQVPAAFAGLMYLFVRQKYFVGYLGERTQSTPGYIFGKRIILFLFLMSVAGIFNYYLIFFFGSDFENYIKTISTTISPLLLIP", "experiment": "Inhibition of [3H]MK0591 binding to human FLAP expressed in […] cell membranes measured after 60 to 80 mins by microbeta scintillation counting method"}, "[23]": {"species_on_record": "Homo sapiens", "experiment": "Selectivity ratio of compound effect on activity at COX1 in human whole blood to IC50 for FLAP in human whole blood"}, "[24]": {"tested_on": "THP-1", "experiment": "Cytotoxicity against human THP1 cells assessed as reduction in cell viability measured after 48 hrs by resazurin assay", "type": "cell-based", "settings": "THP-1, 48 h"}, "[25]": {"biological_target": "T2, Arachidonate 5-lipoxygenase-activating protein (Homo sapiens) (UniProt P20292)", "T2 sequence (whole entry)": "T1 sequence (P20292 whole entry)", "experiment": "Inhibition of FLAP in human whole blood assessed as reduction in calcium ionophore-stimulated LTB4 production preincubated for 4 hrs followed by calcium ionophore stimulation and measured after 20 mins by EIA", "type": "tissue-based", "procedure,_shortened": "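Fresh human whole blood was incubated with compound for 4 h, then stimulated with calcium ionophore, and LTB4 production was measured as the 5-LO pathway read-out. IC50 was also converted to a free value: IC50 × (Fu/100), where Fu = 100 − human plasma protein binding (%).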"}, "[26]": {"experiment": "Volume of distribution at steady state in Beagle dog at 1 umol/kg, iv", "type": "ADME, Canis lupus familiaris", "settings": "in vivo, read-out: Vdss"}, "[27]": {"biological_target": "T3, Prostaglandin G/H synthase 2 (Homo sapiens) (UniProt P35354)", "T3 sequence (whole entry)": "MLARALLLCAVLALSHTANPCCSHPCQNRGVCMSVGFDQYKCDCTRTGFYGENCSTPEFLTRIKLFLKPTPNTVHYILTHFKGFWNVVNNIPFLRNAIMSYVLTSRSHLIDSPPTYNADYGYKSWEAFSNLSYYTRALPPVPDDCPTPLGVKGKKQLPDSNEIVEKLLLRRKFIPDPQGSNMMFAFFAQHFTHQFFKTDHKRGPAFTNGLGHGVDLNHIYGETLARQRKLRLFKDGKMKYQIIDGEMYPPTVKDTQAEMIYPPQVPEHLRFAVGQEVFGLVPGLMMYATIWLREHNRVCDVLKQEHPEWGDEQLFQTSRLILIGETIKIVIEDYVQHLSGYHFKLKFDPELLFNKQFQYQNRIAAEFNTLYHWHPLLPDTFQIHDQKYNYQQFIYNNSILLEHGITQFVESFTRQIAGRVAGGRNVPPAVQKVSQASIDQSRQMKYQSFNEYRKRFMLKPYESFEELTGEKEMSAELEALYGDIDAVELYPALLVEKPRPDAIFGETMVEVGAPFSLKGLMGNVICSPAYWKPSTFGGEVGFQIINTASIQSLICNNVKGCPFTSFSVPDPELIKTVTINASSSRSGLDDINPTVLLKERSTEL", "experiment": "Activity at COX2 in human whole blood assessed as effect on LPS-induced PGE2 production preincubated for 15 mins followed by LPS-stimulation and measured after overnight incubation by EIA", "type": "tissue-based"}, "[28]": {"biological_target": "Prostaglandin G/H synthase 1 (Homo sapiens) (UniProt P23219)", "sequence (P23219 whole entry)": "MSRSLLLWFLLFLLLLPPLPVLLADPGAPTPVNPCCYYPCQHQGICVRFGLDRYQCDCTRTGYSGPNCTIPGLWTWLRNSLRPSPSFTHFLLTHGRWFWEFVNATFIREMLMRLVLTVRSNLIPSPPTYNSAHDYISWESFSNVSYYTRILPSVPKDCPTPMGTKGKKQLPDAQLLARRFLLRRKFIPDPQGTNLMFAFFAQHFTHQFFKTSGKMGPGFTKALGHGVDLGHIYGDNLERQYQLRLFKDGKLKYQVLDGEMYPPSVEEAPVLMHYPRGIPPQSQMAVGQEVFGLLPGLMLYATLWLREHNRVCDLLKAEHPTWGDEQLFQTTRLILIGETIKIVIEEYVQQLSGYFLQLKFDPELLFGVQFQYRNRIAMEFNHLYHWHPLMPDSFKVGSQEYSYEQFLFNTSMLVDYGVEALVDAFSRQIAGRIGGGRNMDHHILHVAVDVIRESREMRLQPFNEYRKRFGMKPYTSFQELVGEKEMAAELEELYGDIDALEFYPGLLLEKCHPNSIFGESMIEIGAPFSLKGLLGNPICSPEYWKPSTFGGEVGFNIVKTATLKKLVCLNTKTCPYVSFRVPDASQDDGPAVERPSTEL", "experiment": "Activity at COX1 in human whole blood assessed as effect on […] production by EIA", "type": "tissue-based"}, "[29]": {"experiment": "Half life in Beagle dog at 1 umol/kg, iv", "type": "ADME, Canis lupus familiaris", "settings": "in vivo"}, "[30]": {"tested_on": "HepG2", "experiment": "Cytotoxicity against human HepG2 cells assessed as reduction in ATP depletion in presence of glucose/galactose", "type": "cell-based"}, "[31]": {"species_on_record": "Homo sapiens", "experiment": "Selectivity ratio of compound effect on activity at COX2 in human whole blood to IC50 for FLAP in human whole blood"}, "[32]": {"experiment": "Clearance in Beagle dog at 1 umol/kg, iv", "type": "ADME, Canis lupus familiaris", "settings": "in vivo"}, "[33]": {"tested_on": "Cytochrome P450", "experiment": "Drug metabolism in human hepatocytes assessed as CYP450-mediated oxidation at 4 uM measured after 120 mins by LC-MS/MS analysis", "type": "ADME, cell-based, Hepatocyte", "settings": "2 h"}}, "note": "Active and inactive are the calls of the source. No cut-off for these calls is given here.", "data": [{"compound": "Cc1cc(-c2ccc(C(=O)[C@@H]3CCCC[C@H]3C(=O)Nc3cnn(C)c3S(N)(=O)=O)cc2)[nH]n1", "values": [{"measurement": "Drug metabolism", "setting": "[1]", "value": "Metabolite_Detected"}, {"measurement": "Activity", "setting": "[2]", "value": "Toxic"}, {"measurement": "Vd", "setting": "[3]", "value": 1.3, "unit": "L/kg"}, {"measurement": "bioavailability", "setting": "[4]", "value": 14, "unit": "%"}, {"measurement": "clearance", "setting": "[5]", "value": 10, "unit": "mL/min/kg"}, {"measurement": "half-life", "setting": "[6]", "value": 2.9, "unit": "h"}, {"measurement": "IC50", "setting": "[7]", "value": "> 32", "unit": "µM"}, {"measurement": "bioavailability", "setting": "[8]", "value": 65, "unit": "%"}, {"measurement": "IC50", "setting": "[9]", "value": "> 32", "unit": "µM"}]}, {"compound": "Cc1cc(-c2ccc(C(=O)[C@@H]3CCCC[C@H]3C(=O)Nc3cnn4c3C(=O)NCC4)cc2)[nH]n1", "values": [{"measurement": "IC50", "setting": "[10]", "value": "74 to 340", "unit": "µM"}, {"measurement": "Activity", "setting": "[11]", "value": "Non-Toxic"}, {"measurement": "Activity", "setting": "[12]", "value": "Non-Toxic"}, {"measurement": "bioavailability", "setting": "[13]", "value": 14, "unit": "%"}, {"measurement": "Activity", "setting": "[14]", "value": "Non-Toxic"}, {"measurement": "half-life", "setting": "[15]", "value": 12, "unit": "h"}, {"measurement": "Activity", "setting": "[16]", "value": "Non-Toxic"}, {"measurement": "Activity", "setting": "[17]", "value": "Non-Toxic"}, {"measurement": "Activity", "setting": "[2]", "value": "Non-Toxic"}, {"measurement": "Activity", "setting": "[18]", "value": "Non-Toxic"}, {"measurement": "Activity", "setting": "[19]", "value": "Non-Toxic"}, {"measurement": "Activity", "setting": "[20]", "value": "Non-Toxic"}, {"measurement": "Activity", "setting": "[21]", "value": "Non-Toxic"}, {"measurement": "IC50", "setting": "[7]", "value": "> 32", "unit": "µM"}, {"measurement": "IC50", "setting": "[9]", "value": "> 32", "unit": "µM"}]}, {"compound": "Cc1cc(-c2ccc(C(=O)[C@@H]3CCCC[C@H]3C(=O)Nc3cnn(C)c3C(=O)NOC(C)(C)C)cc2)[nH]n1", "values": [{"measurement": "IC50", "setting": "[22]", "value": 0.0058, "unit": "µM"}, {"measurement": "Selectivity ratio", "setting": "[23]", "value": "> 100"}, {"measurement": "IC50", "setting": "[24]", "value": "> 250", "unit": "µM"}, {"measurement": "fIC50", "setting": "[25]", "value": 1.6, "unit": "nM"}, {"measurement": "Vd", "setting": "[26]", "value": 0.4, "unit": "L/kg"}, {"measurement": "Activity", "setting": "[27]", "value": "inactive"}, {"measurement": "Activity", "setting": "[28]", "value": "inactive"}, {"measurement": "half-life", "setting": "[29]", "value": 7, "unit": "h"}, {"measurement": "IC50", "setting": "[30]", "value": "> 250", "unit": "µM"}, {"measurement": "Selectivity ratio", "setting": "[31]", "value": "> 100"}, {"measurement": "clearance", "setting": "[32]", "value": 2, "unit": "mL/min/kg"}, {"measurement": "Drug metabolism", "setting": "[33]", "value": "Metabolite_Detected"}]}]}
